Test results: PubChem BioAssay AID623890 (Vanderbilt Specialized Chemistry Center, 2012)

Target: Metabotropic glutamate receptor 5 (Rattus norvegicus) (UniProt P31424)
Experiment: off-target activity at rat mGlu5, profiling panel, selectivity assay for mGlu4 lead optimization, cell-based, calcium flux, Fluo-4 (AID 623890)
Conditions: rat mGlu5 cells, Fluo-4 calcium flux, glutamate CRC shift, at 10 µM
In short: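 Measure: peak post-agonist fluorescence rise, normalized to baseline and pre-agonist point, four-parameter logistic fit; material: rat mGlu5-expressing cells loaded with Fluo-4 AM calcium dye; probe or stimulus: glutamate as agonist, added after compound; incubation: compound about 2.5 min before glutamate, then roughly 3 min signal recording; detection: Fluo-4 calcium fluorescence, ex 470/em 540 nm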

Metabotropic glutamate receptor 5 (Rattus norvegicus), sequence (P31424 whole entry, looked up): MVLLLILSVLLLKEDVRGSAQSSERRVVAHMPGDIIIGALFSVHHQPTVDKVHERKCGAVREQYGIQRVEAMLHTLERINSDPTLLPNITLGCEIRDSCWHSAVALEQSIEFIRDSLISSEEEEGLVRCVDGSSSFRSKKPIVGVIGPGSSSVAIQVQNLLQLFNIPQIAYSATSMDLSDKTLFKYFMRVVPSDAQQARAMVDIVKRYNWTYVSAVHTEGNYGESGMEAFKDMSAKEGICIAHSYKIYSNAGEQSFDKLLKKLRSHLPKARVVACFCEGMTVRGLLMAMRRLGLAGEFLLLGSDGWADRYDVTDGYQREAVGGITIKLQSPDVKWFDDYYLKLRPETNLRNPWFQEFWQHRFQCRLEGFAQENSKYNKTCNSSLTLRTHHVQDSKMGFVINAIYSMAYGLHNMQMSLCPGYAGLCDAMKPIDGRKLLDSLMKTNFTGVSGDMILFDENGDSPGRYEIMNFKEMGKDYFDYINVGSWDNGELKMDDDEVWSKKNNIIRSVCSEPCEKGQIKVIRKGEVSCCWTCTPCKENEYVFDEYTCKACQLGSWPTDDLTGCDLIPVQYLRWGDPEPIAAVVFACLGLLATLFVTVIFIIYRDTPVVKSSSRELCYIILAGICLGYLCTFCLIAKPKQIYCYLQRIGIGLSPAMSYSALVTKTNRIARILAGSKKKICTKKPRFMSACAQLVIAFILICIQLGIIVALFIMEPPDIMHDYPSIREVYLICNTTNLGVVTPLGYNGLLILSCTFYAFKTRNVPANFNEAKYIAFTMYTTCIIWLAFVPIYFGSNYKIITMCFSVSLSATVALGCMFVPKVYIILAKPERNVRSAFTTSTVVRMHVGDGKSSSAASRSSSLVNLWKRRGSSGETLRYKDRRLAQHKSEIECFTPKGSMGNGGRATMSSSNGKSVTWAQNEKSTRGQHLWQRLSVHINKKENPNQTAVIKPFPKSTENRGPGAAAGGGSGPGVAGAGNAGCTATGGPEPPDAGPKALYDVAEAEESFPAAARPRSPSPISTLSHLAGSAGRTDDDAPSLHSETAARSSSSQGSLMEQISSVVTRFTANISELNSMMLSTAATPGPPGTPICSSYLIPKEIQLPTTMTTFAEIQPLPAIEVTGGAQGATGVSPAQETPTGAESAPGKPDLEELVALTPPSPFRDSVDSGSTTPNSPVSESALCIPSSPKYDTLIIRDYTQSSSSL

fold shift of glutamate EC50: 0.304
max response (measured here: glutamate max response with compound): 74%
SMILES: O=C(Nc1cccc(Cl)c1)c1ccccn1
